CHO parental Ca: counter-screen for OX1R antagonists: effect in parental CHO cells | AID 463079 | 330,000 tested, 0.63% active | parental CHO-K1, ATP-induced calcium, Fluo-8 fluorescence | inhibition, % at 5.6 µM;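 active = inhibition above that plate's mean sample inhibition plus 3 SD, cut at about 26% in these data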;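 also: 0% = ATP-challenged DMSO wells and 100% = DMSO wells without ATP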
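Test system: untransfected parental CHO cell line. Compound: one dose, 5.6 µM nominal. Detection: intracellular calcium via Fluo-8 no-wash fluorescent dye. Measure: % inhibition. Benchmarks: ATP-challenged DMSO wells low, unchallenged DMSO wells high.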
CHO-K1 Ca ag: counter-screen for M1 agonists: effect in parental CHO-K1 cells | Fluo-8 calcium fluorescence; scaled to maximal ATP response, vehicle zero | 360,000 tested, 0.48% active | AID 602248 | activation, % at 3 µM; in the data active = activation above about 15%;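 also: untransfected CHO-K1 host cells lacking M1 receptor as counterscreen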
OX1R antag-1: human HCRTR1 antagonism; O43613; inhibition, % at 5 µM; AID 434989; CHO/OX1R cells, Fluo-8 calcium fluorescence, orexin A; 330,000 tested, 0.43% active;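 active = inhibition above its plate's threshold, mean inhibition of all tested compounds on the plate plus 3 SD, cut at about 37% in these data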;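 also: 0% = orexin A challenge wells and 100% = SB-334867-A antagonist wells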
Target sequence (O43613 whole entry, looked up): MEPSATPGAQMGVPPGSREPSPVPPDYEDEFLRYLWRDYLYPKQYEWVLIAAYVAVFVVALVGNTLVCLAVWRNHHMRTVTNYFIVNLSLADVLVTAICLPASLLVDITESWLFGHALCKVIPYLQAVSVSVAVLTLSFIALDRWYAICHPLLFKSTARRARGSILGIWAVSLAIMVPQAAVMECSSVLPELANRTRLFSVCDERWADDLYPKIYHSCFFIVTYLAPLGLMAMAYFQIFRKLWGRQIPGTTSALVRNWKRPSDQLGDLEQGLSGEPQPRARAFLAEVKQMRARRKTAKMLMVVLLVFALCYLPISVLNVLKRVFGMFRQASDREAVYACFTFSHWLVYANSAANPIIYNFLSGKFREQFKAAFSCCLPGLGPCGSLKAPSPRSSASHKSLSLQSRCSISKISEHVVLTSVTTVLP
OX1R antag-2: blocks the human orexin 1 receptor; O43613; 330,000 tested, 1.8% active; OX1R-expressing cells, FRET antagonist read-out; inhibition, % at 6.6 µM; in the data active = inhibition mostly above about 38%, no sharp cut-off; inactive = mostly below about 40%;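 also: 0% = agonist challenge alone and 100% = reference antagonist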
CHO-K1 Ca antag: counter-screen for M1 antagonists: effect in parental CHO-K1 cells. ATP-induced calcium, Fluo-8 fluorescence. 360,000 tested, 0.6% active. AID 602250. inhibition, % at 3 µM;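 active = inhibition above a per-plate cutoff, the plate's mean sample inhibition plus 3 SD, cut at about 24% in these data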;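 also: 0% = DMSO plus EC80 ATP and 100% = DMSO alone without ATP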
M1 PAM parental: counter-screen for M1 PAMs: effect in parental CHO-K1 cells | ATP EC20, Fluo-8 calcium fluorescence; 0% at ATP EC20, 100% at ATP max | activation, % at 3 µM | 360,000 tested, 0.02% active | AID 602247;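 active = activation above the run cutoff, the mean activation of all test compounds plus 3 SD, cut at about 40% in these data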;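 also: peak over basal fluorescence ratio in a 140 s read after ATP addition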
An asterisk follows results filed as active. The list is not random: actives were taken first. Their share in the collection is about 2.9%.

O=S(=O)(NCC1CCCO1)c1cccc2nsnc12 (centres undefined) was read as CHO parental Ca 4, CHO-K1 Ca ag 0, OX1R antag-1 -3, OX1R antag-2 41*, CHO-K1 Ca antag -3 and M1 PAM parental 12.
Screening O=C(N/N=C/c1ccc(O)cc1)c1ccc(COc2cc(Cl)ccc2Cl)o1 returned CHO parental Ca 59*, CHO-K1 Ca ag 15*, OX1R antag-1 67*, OX1R antag-2 5, CHO-K1 Ca antag 14 and M1 PAM parental 20.
`CSC1=C(C#N)C2(CCCC2)C(C#N)=C(N)N1` gave CHO parental Ca -12, OX1R antag-1 -13 and OX1R antag-2 -4.
Screening Cc1ccc(-c2nnc(CN3CCCCC3C)o2)cc1 (centres undefined) returned CHO parental Ca -12, CHO-K1 Ca ag 0, OX1R antag-1 -21, OX1R antag-2 0, CHO-K1 Ca antag -4 and M1 PAM parental 11.
CC(C)(C)OC(=O)C[C@@H]1C/C=C\C[C@H](CC(=O)NCCO)C(=O)N[C@@H](Cc2ccccc2)COC1=O was read as CHO parental Ca -1, CHO-K1 Ca ag 0, OX1R antag-1 -9, OX1R antag-2 2, CHO-K1 Ca antag -13 and M1 PAM parental 7.
COc1cc(C2C=C(c3cccs3)Nc3ncnn32)cc(OC)c1OC (centres undefined) was read as CHO-K1 Ca ag 20*, CHO-K1 Ca antag 4 and M1 PAM parental -2.
`Cc1cccn2c(=O)c3cc(C(=O)NCC4CCCO4)c(=N)n(C4CCCC4)c3nc12` (centres undefined) gave CHO parental Ca -2, CHO-K1 Ca ag 1, OX1R antag-1 -26, OX1R antag-2 59*, CHO-K1 Ca antag -13 and M1 PAM parental 6.
CCOc1ccccc1N(CC(=O)NCCc1ccccc1)C(=O)CCC(=O)Nc1ccccn1 was read as CHO parental Ca -31, CHO-K1 Ca ag 2, OX1R antag-1 -39, OX1R antag-2 16, CHO-K1 Ca antag -22 and M1 PAM parental 9.
`COCCN1C(=O)/C(=C/c2ccc(N3CCCC3)cc2)SC1=S` gave CHO parental Ca 42*, CHO-K1 Ca ag 4, OX1R antag-1 50*, OX1R antag-2 13, CHO-K1 Ca antag 12 and M1 PAM parental 0.
Screening O=C(COC(=O)Cc1ccsc1)Nc1ccc(Br)cc1F returned CHO parental Ca -6, CHO-K1 Ca ag 0, OX1R antag-1 18, OX1R antag-2 1, CHO-K1 Ca antag -19 and M1 PAM parental 21.
For COc1ccc(/C=C/CN2CCCC(CO)(Cc3cccc(Cl)c3)C2)cc1 (centres undefined) the results were CHO parental Ca -21, CHO-K1 Ca ag 28*, OX1R antag-1 -18, OX1R antag-2 4, CHO-K1 Ca antag -4 and M1 PAM parental 9.
`CCCCc1ccc(N/C(N)=N/c2nc(C)cc(C)n2)cc1` gave CHO parental Ca 70*, CHO-K1 Ca ag 42*, OX1R antag-1 89*, OX1R antag-2 24, CHO-K1 Ca antag 46* and M1 PAM parental -28.
CCC(C)(C)NC(=O)C(c1cccc(OC)c1OC)N(C(=O)CCC(=O)Nc1cc(C)on1)c1ccc2c(c1)OCCO2 (centres undefined) was read as CHO parental Ca -18, CHO-K1 Ca ag 0, OX1R antag-1 -12, OX1R antag-2 40, CHO-K1 Ca antag -3 and M1 PAM parental 7.
For Cc1ccc(-c2csc(=Nc3cccnc3)n2CCCN2CCCC2=O)cc1C the results were CHO parental Ca -17, CHO-K1 Ca ag 1, OX1R antag-1 -17, OX1R antag-2 64*, CHO-K1 Ca antag 3 and M1 PAM parental -2.
`O=C(CC12CC3CC(CC(C3)C1)C2)NCc1ccc(F)cc1` gave CHO parental Ca -1, CHO-K1 Ca ag 0, OX1R antag-1 -17, OX1R antag-2 20, CHO-K1 Ca antag -10 and M1 PAM parental 4.
COc1cccc(/C=N/Nc2ncnc(Cl)c2N)c1O was read as CHO parental Ca -3, CHO-K1 Ca ag 0, OX1R antag-1 -1, OX1R antag-2 54, CHO-K1 Ca antag 1 and M1 PAM parental -2.
CC(NC(=O)Nc1ccc([N+](=O)[O-])cc1)C(c1ccccc1)N1CCOCC1 (centres undefined) was read as CHO parental Ca -3, CHO-K1 Ca ag 49*, OX1R antag-1 -11, OX1R antag-2 -3, CHO-K1 Ca antag -2 and M1 PAM parental 4.
For CCCCC(=O)Nc1ccc(C(=O)NCc2ccncc2)cc1 the results were CHO parental Ca -11, CHO-K1 Ca ag 0, OX1R antag-1 0, OX1R antag-2 7, CHO-K1 Ca antag 25* and M1 PAM parental 4.
`COc1ccccc1/C=C/C=N/NC(=O)c1cc(-c2ccco2)[nH]n1` gave CHO parental Ca -51, CHO-K1 Ca ag 0, OX1R antag-1 -13, OX1R antag-2 31, CHO-K1 Ca antag 6 and M1 PAM parental -11.
For COc1ccc(-c2csc(NC(=O)CS(=O)(=O)c3ccccc3)n2)cc1 the results were CHO parental Ca -1, CHO-K1 Ca ag 4, OX1R antag-1 -20, OX1R antag-2 15, CHO-K1 Ca antag -6 and M1 PAM parental 2.
For COc1ccc(-c2sc3cc(OC)c(OC)cc3c2-c2ccc(O)cc2)cc1 the results were CHO parental Ca -4, CHO-K1 Ca ag 0, OX1R antag-1 40, OX1R antag-2 38*, CHO-K1 Ca antag 4 and M1 PAM parental -12.
Screening O=C(N/N=C/c1cccnc1)/C(=C\c1cccs1)NC(=O)c1ccccc1 returned CHO parental Ca -12, CHO-K1 Ca ag 19*, OX1R antag-1 -19, OX1R antag-2 20, CHO-K1 Ca antag -1 and M1 PAM parental 17.
CC(=O)N1CCc2cc(S(=O)(=O)NC3CCCc4ccccc43)ccc21 (centres undefined) was read as CHO parental Ca 29, CHO-K1 Ca ag 5, OX1R antag-1 27, OX1R antag-2 44, CHO-K1 Ca antag 34* and M1 PAM parental -8.
Screening COc1ccccc1NC(=O)COC(=O)c1cc2ccccc2cc1O returned CHO parental Ca -22, CHO-K1 Ca ag 1, OX1R antag-1 -11, OX1R antag-2 9, CHO-K1 Ca antag -14 and M1 PAM parental 7.
`CC(=O)c1sc(Nc2cccc3ccccc23)nc1C` gave CHO parental Ca -10, CHO-K1 Ca ag 0, OX1R antag-1 -28, OX1R antag-2 14, CHO-K1 Ca antag -8 and M1 PAM parental 12.
`CN(Cc1cccnc1)C(=O)c1cc(COc2ccc3c(c2)CCCC3)on1` gave CHO parental Ca 40*, CHO-K1 Ca ag 13, OX1R antag-1 25, OX1R antag-2 28, CHO-K1 Ca antag 12 and M1 PAM parental -2.
`O=C(CC1Nc2ccccc2NC1=O)Nc1ccc2c(c1)OCO2` (centres undefined) gave CHO parental Ca -14, CHO-K1 Ca ag 0, OX1R antag-1 -9, OX1R antag-2 19, CHO-K1 Ca antag 28* and M1 PAM parental -18.

Screening data (PubChem BioAssay)
